Here are results for 1 compound from ChEMBL document CHEMBL2424641, “Synthesis and evaluation of novel radioligands for positron emission tomography imaging of the orexin-2 receptor” (J Med Chem, 2013).

Data set [1] relates to Hippocampus. Put plainly: Drug uptake in rhesus monkey hippocampus at 115.5 MBq, iv after 30 seconds by PET analysis. It counts as ADME, organism-based, Macaca mulatta. To be noted: in vivo, 0.5 min. A digest of the protocol: (§1)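 A single rhesus monkey, thiamylal induction then 1.5% isoflurane; 90 min 3D dynamic PET after transmission scan; [11C] tracer bolus via crural vein (115.5 MBq at baseline; 87.7 MBq after tariquidar 8 mg/kg iv over 10 min, 0.25 h before). ROIs on individual MRI; decay-corrected %SUV.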

Data set [2] is described as follows: Metabolic stability in P-gp-knockout rat brain assessed as unmetabolized drug level at 330 MBq after 30 min by HPLC chromatogram analysis. As to conditions: read-out: Stability; call rule not given here. It is filed as ADME, tissue-based. The method, boiled down:
(§2)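 Mdr1a-knockout rat (450 g) given [11C] tracer 330 MBq iv and decapitated at 30 min. Plasma deproteinised with MeCN; half-brain homogenised in 50% aqueous MeCN and deproteinised. Supernatants run on C18 radio-HPLC (MeCN/H2O/TEA 5/5/0.01, 1.5 mL/min). Parent % = parent peak area/total peak area × 100, decay corrected; n = 1.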

Data set [3] relates to Brain. Put plainly: Ex vivo drug metabolism in P-gp-knockout rat brain assessed as retention time at 330 MBq after 30 min by HPLC chromatogram analysis. It is filed as ADME, tissue-based. As to conditions: 0.5 h. A digest of the protocol: as §2
For data set [4], the system named is Cerebellum. Put plainly: Drug uptake in P-gp-knockout rat cerebellum at 78.7 to 189.8 MBq, iv after 90 mins by PET analysis in presence of 10 mg/kg, po unlabeled compound. Also noted: dose 10 mg/kg, route oral. It is filed as ADME, organism-based. To be noted: in vivo, 1.5 h. A digest of the protocol: (§3)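 Male Mdr1a-knockout rats (410−500 g) under 1.5% isoflurane at 37 °C; [11C] tracer 78.7−189.8 MBq by tail vein. 90 min list-mode microPET scan with filtered back-projection; ROIs drawn on MRI template; decay-corrected %ID/mL, n = 3. Blocking: unlabeled compound 10 mg/kg po in 5% DMSO/10% cremophor in 10 mM HCl, given 1 h before tracer.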

Data set [5] in a line: Metabolic stability in P-gp-knockout rat plasma assessed as unmetabolized drug level at 330 MBq after 30 min by HPLC chromatogram analysis. It is filed as ADME, cell-free. To be noted: read-out: Stability. A digest of the protocol: as §2
Data set [6] can be described thus: Drug uptake in rhesus monkey cerebellum at 115.5 MBq, iv after 30 seconds by PET analysis. It counts as ADME, organism-based, Macaca mulatta. To be noted: in vivo, 0.5 min. A digest of the protocol:
as §1

In data set [7] the test system is Brain. Put plainly: Drug uptake in rhesus monkey brain at 115.5 MBq, iv by PET analysis in presence of tariquidar. It is filed as ADME, organism-based, Macaca mulatta. As to conditions: in vivo.
The nature of data set [8]: Drug uptake in rhesus monkey cerebellum at 115.5 MBq, iv after >30 seconds by PET analysis. It is filed as ADME, organism-based, Macaca mulatta. To be noted: in vivo. The method, boiled down:
as §1

The subject of data set [9] is Hippocampus. Put plainly: Drug uptake in P-gp-knockout rat hippocampus at 78.7 to 189.8 MBq, iv after 90 mins by PET analysis. As to conditions: in vivo, 1.5 h. It counts as ADME, organism-based. A digest of the protocol:
as §3

Data set [10] is described as follows: Drug uptake in P-gp-knockout rat neocortex at 78.7 to 189.8 MBq, iv after 90 mins by PET analysis in presence of 10 mg/kg, po unlabeled compound. To be noted: in vivo, 1.5 h. More on the design: dose 10 mg/kg, route oral. It is filed as ADME, organism-based. A digest of the protocol:
as §3

A short description of data set [11]: Drug uptake in rhesus monkey neocortex at 115.5 MBq, iv after >30 seconds by PET analysis. It counts as ADME, organism-based, Macaca mulatta. To be noted: in vivo. The method, boiled down: as §1
The subject of data set [12] is Thalamus. Put plainly: Drug uptake in P-gp-knockout rat thalamus at 78.7 to 189.8 MBq, iv after 90 mins by PET analysis. It counts as ADME, organism-based. As to conditions: in vivo, 1.5 h. The method, boiled down:
as §3

For data set [13], the system named is Brain. Put plainly: Ex vivo drug uptake in P-gp-knockout rat brain assessed as retention time at 330 MBq after 30 min by HPLC chromatogram analysis. It counts as ADME, tissue-based. To be noted: 0.5 h. A digest of the protocol: as §2
The nature of data set [14]: Drug uptake in P-gp-knockout rat neocortex at 78.7 to 189.8 MBq, iv after 90 mins by PET analysis. It counts as ADME, organism-based. To be noted: in vivo, 1.5 h. A digest of the protocol:
as §3

Data set [15] concerns Thalamus. Put plainly: Drug uptake in P-gp-knockout rat thalamus at 78.7 to 189.8 MBq, iv after 90 mins by PET analysis in presence of 10 mg/kg, po unlabeled compound. It is filed as ADME, organism-based. To be noted: in vivo, 1.5 h. More on the design: dose 10 mg/kg, route oral. The method, boiled down: as §3
Data set [16] in a line: Drug uptake in rhesus monkey neocortex at 115.5 MBq, iv after 30 seconds by PET analysis. It is filed as ADME, organism-based, Macaca mulatta. To be noted: in vivo, 0.5 min. The method, boiled down: as §1
The test system of data set [17] is Hippocampus. Put plainly: Drug uptake in P-gp-knockout rat hippocampus at 78.7 to 189.8 MBq, iv after 90 mins by PET analysis in presence of 10 mg/kg, po unlabeled compound. It counts as ADME, organism-based. To be noted: in vivo, 1.5 h. More on the design: dose 10 mg/kg, route oral. The method, boiled down: as §3
In data set [18] the test system is Hippocampus. Put plainly: Drug uptake in rhesus monkey hippocampus at 115.5 MBq, iv after >30 seconds by PET analysis. It is filed as ADME, organism-based, Macaca mulatta. To be noted: in vivo. A digest of the protocol: as §1
Data set [19] is described as follows: Octanol-phosphate buffer partition coefficient, log D of the compound at pH 7.4 by Shake flask method. It counts as physicochemical. A digest of the protocol: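 [11C]-labelled compound (about 200 000 cpm) in n-octanol and 0.1 M PBS pH 7.4, vortexed 3 min at rt and centrifuged; weighed aliquots of each phase γ-counted, with the organic layer repartitioned until stable. log D = log(cpm/g octanol ÷ cpm/g PBS); triplicate.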

Each structure is given as a SMILES string.

One may read the logD as lipophilicity at a set pH, counting ionised and neutral species. Turning to `Cc1ncc(OC[C@@]2(c3cccc(F)c3)C[C@H]2C(=O)Nc2ccc(F)cn2)c(CO[11CH3])n1`, the Drug uptake result is given as “Active” in [1]; “Not Active” in data set [4]; “Active” in data set [6]; “Active” in data set [7]; “Not Active” in data set [8]; “Active” in data set [9]. In addition, the Drug uptake result in data set [10] is “Not Active”; in data set [11], “Not Active”; in [12], “Active”; in [14], “Active”; in data set [15], “Active”; in [16] it was “Active”. Besides, the Drug uptake result in data set [17] and in data set [18] was “Not Active” throughout. In addition, the remaining at 0.5 h in data set [2] turned out to be 54%; in data set [5], 12%. Further, the Retention_time in data set [3] came to 2 min; in data set [13], 5.2 min. The same compound gave a pH-dependent lipophilicity (logD) in data set [19] of 2.97.
